RAM network inh = inhibitors of the yeast RAM network, primary screen, dse1pr::URA3 reporter, 5-FOA selection. AID 868, 2007. inhibition, % at 50 µM. S. cerevisiae dse1pr::URA3 reporter, 5-FOA growth OD615, 2 d; analog-sensitive cbk1-as2 kinase mutant strain. hit rate 1.8% among 190,000;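 active means inhibition above a set limit, 3 SD over mean compound inhibition, cut at about 8.4% in these data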;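 further: 0% = DMSO-only wells with no growth and 100% = 10 µM 1-NA-PP1 full growth; inhibition rescues growth on 5-FOA so higher OD means more RAM inhibition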
Yeast lifespan up = compounds extending yeast replicative lifespan, primary screen, S. cerevisiae, OD615; inhibition of the nicotinamide effect, % at 10 µM; hit rate 0.68% among 130,000; S. cerevisiae growth with nicotinamide; deaD strain in restrictive glucose medium;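 active means inhibition above a set limit, placed 3 SD over the median of all compounds, cut at about 26% in these data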;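 further: 0% = nicotinamide-treated wells and 100% = cells grown without nicotinamide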
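Material: Modified budding yeast, DeaD strain | Medium: Restrictive glucose medium | Probe or stimulus: 1.5 mM nicotinamide | Dosing: Single dose 10 µM compound, 0.25% DMSO | Times: 48 h at 30 °C | Technique: OD615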
BB579 growth dn = growth inhibitors of yeast BB579 in restrictive medium, primary screen, yeast lifespan-shortening project, S. cerevisiae; hit rate 0.51% among 140,000; OD615, 48 h; inhibition, % at 10 µM;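 active means inhibition above a set limit, 3 SD over the mean compound inhibition, cut at about 44% in these data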
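Material: Saccharomyces cerevisiae DeaD strain BB579, replicative lifespan model yeast; buffer or medium: CSMM-D restrictive synthetic medium containing dextrose (glucose); compound: 10 µM single dose, DMSO 0.25%; timing: 48 h compound exposure at 30 °C after 4 h preincubation; signal: turbidity as optical density at 615 nm; benchmarks: positive control amphotericin B 10 µg/mL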
Phagocytosis inh = inhibitors of macrophage phagocytosis, primary screen, imaging, J774A.1 cells, IgG beads. J774A.1 macrophage IgG-bead phagocytosis. inhibition, % at 5 µM. hit rate 0.07% among 110,000;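 active means inhibition above the mean of the plate negative controls plus 5 SD, cut at about 13% in these data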;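 further: phagocytic index as fraction of beads internalized from green versus red external bead signal; plate controls were DMSO negative control for no effect and cytochalasin-D positive control for full effect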
Measles CPE = compounds protecting cells from measles virus cytopathic effect, primary screen, measles RdRp inhibitor project, single point, MLSMR library, absorbance; Measles virus-infected cells, CPE protection; protection (pct of control), % at 4 µM; hit rate 1.5% among 140,000; in the data active means protection mostly above about 24%, no sharp cut-off; inactive means mostly below about 26%
An asterisk follows results filed as active; · = no result shown. Hits are enriched below; roughly 3.6% of the tested compounds scored in any of these assays.

SMILES	RAM network inh	Yeast lifespan up	BB579 growth dn	Phagocytosis inh	Measles CPE
CCOC(=O)c1cccc(NC(=O)COc2ccc([N+](=O)[O-])cc2)c1	-0.5	-38.1	-16.7	·	5.4
Oc1c(CN2CCc3ccccc3C2)cc(Cl)c2cccnc12	-1.7	-14.8	98.7*	0.0	2.0
O=C(C1=NNCC1c1ccccc1)C1CO1 (stereo not given)	-0.1	1.0	-9.6	·	4.8
Cc1noc2ncnc(Sc3ccccc3Cl)c12	-0.2	-0.8	60.8*	4.0	5.4
CCN(CC)C1=CC2=CC(=C(C#N)C#N)CCC2CC1 (stereo not given)	5.6	-3.7	-21.8	-6.6	38.9*
COc1ccc(C)cc1NC(=O)c1ccccc1NS(=O)(=O)c1cccc2cccnc12	-0.4	1.7	15.3	-15.1	8.6
C#CCNC(=O)C1=C[C@@H](c2csc3ccccc23)C[C@@H](OCc2ccc(CO)cc2)O1	4.5	·	·	·	·
CC(C)Cc1nnc(NS(=O)(=O)c2ccc(Cl)cc2)s1	1.3	26.3*	-18.3	-0.4	12.2
CCOC(=O)c1ccccc1NC(=O)CSc1nnc(COc2ccccc2)n1CC	-0.8	-3.5	-45.9	-0.4	52.6*
COc1cc(C(c2c(C)[nH][nH]c2=O)c2c(C)[nH][nH]c2=O)ccc1OCc1ccc([N+](=O)[O-])cc1	-0.3	16.1	-1.6	-0.8	19.9
Cc1ccc2c(c1)-c1cc(C)nn1C(c1sccc1C)N2 (stereo not given)	10.3*	-26.1	-37.5	-0.9	8.2
O=C(c1ccccc1)c1nc2ccccc2[nH]c1=O	2.0	76.2*	-52.8	-0.2	10.2
CCOC(=O)c1c(NC(=O)CSc2nc3ccccc3s2)sc(C)c1C	11.4*	2.5	-45.4	-1.6	7.9
CC(CC1CC(C)(C)OC1=O)C(=O)Nc1ccc([N+](=O)[O-])cc1 (stereo not given)	-0.1	0.7	-24.7	-7.7	26.4
O=C(O)c1ccccc1-c1ccccc1C(=O)Nc1cccc(O)c1	1.6	·	·	·	·
CCNc1nc(NC(C)CC)nc(ON=C(C)C)n1 (stereo not given)	1.1	·	·	·	·
S=C1SCN(Cc2ccccn2)CN1Cc1ccco1	-0.8	21.8	52.3*	0.8	1.9
Cc1ccc(/C=C/C(=O)c2ccccc(=O)c2O)cc1C	1.5	-10.4	99.4*	-2.5	7.5
COc1ccc(CN2C(=O)/C(=C/c3ccncc3)SC2=S)cc1	-1.7	48.1*	-32.6	-4.2	2.8
NS(=O)(=O)c1cccc(NC(=O)CCSc2ccc(Cl)cc2)c1	-0.8	3.5	-12.6	-5.5	7.2
O=C(/C=C/c1ccccc1)NC(NC(=S)Nc1ccc(C(=O)O)cc1)C(Cl)(Cl)Cl (stereo not given)	0.5	-5.2	-8.0	·	45.0*
Cc1cc(C(=O)COC(=O)c2ccc[nH]c2=O)c(C)n1-c1ccc(F)cc1	-1.0	17.0	53.8*	-10.8	8.5
Cn1c(=O)c2nc(-c3ccccc3)oc2c2ccccc21	3.0	-23.0	78.4*	-3.2	8.1
O=C(O)CCCC(=O)Nc1cccc(C(=O)Nc2ccccc2C(=O)O)c1	0.0	·	·	·	·
CN(C)/C=C1\C(=O)ON=C1c1ccccc1	2.1	·	·	·	·
SMILES	RAM network inh	Yeast lifespan up	BB579 growth dn	Phagocytosis inh	Measles CPE
CCCCOC(C)n1cc(F)c(=O)[nH]c1=O (stereo not given)	-0.8	3.1	-24.9	-5.2	4.0
O=C(NCc1ccc(C(F)(F)F)cc1)C1CC(c2ccccc2[N+](=O)[O-])=NO1 (stereo not given)	0.0	-2.9	-41.9	2.3	4.5
CCOc1ccccc1N=C1SC(CC(=O)Nc2ccc(OC)cc2OC)C(=O)N1CCC1=CCCCC1 (stereo not given)	2.6	-3.9	-10.8	-10.2	7.9
CCCOC(=O)Oc1ccc2c(=O)c(Oc3cc(C)cc(C)c3)coc2c1	3.9	1.4	-3.0	-2.0	20.1*
O=C(Oc1c(CN2CCOCC2)cc(Cl)c2cccnc12)c1ccccc1	1.4	·	·	·	·
Cc1cc(C)c(S(=O)(=O)c2ccccc2)c(OC(=O)c2c(Cl)cccc2Cl)n1	3.5	3.6	-80.0	-1.1	5.5
COc1ccccc1-n1nnnc1SCc1ccccc1	-0.1	-15.1	-35.5	-0.7	5.2
Cc1cccc(C(=O)n2c(=S)nc3ccccn32)c1	1.1	-19.2	-24.4	0.0	2.9
COc1ccc(/C=C2\SC(=S)N(CCCC(=O)NNC(=O)c3ccccc3O)C2=O)cc1	0.0	·	·	·	·
Cc1[nH]c2ccc(Br)cc2c(=O)c1CN1CCCCC1	1.2	-11.4	-11.8	-0.2	18.2
Cc1cc2n(n1)C(c1sccc1C)Nc1ccccc1-2 (stereo not given)	3.7	-14.9	-39.6	0.2	3.6
Cn1c(=O)c2c(nc(SCc3ccccc3)n2Cc2ccc(Cl)cc2)n(C)c1=O	8.9*	·	-29.2	·	6.4
CCOC(=O)CCc1c(C)nc(SCCCn2c(=O)[nH]c3ccccc32)c(C#N)c1C	9.4*	5.7	-66.8	4.4	7.1
CC(=O)c1c(O)cc(C)n(Nc2nc(C)cc(C)n2)c1=O	-1.3	32.3*	-18.0	4.0	10.1
CCO[C@H]1OC(C(=O)NC2CC2)=C[C@@H](c2coc3ccccc3c2=O)[C@@H]1CCCO	1.4	·	·	·	·
COc1ccc(O[C@H]2C=C[C@@H](c3ccccc3)O[C@@H]2CO/N=C(\C)CCN2CCCCc3nc(C)c(C)cc32)cc1	0.4	16.4	-20.4	·	23.3*
CCOC(=O)/C(C#N)=C\c1cn(C)c2ccccc12	1.9	·	·	·	·
COc1ccccc1NC(=O)CCn1c(=O)sc2ccccc21	1.0	·	-30.0	·	50.8*
CCOC(=O)c1c(/N=C/c2cc(OC)cc([N+](=O)[O-])c2O)sc(C)c1C	9.5*	-6.0	24.0	-11.3	37.8
O=C(c1cn[nH]c1)c1cc(F)ccc1O	1.7	-6.0	-39.4	-0.3	42.2*
COc1ccc(Cc2[nH]n3c(=O)c(Cl)c(C)nc3c2-c2ccccc2)cc1	11.4*	·	·	·	·
O=C(O)C1CC=CCC1C(=O)Nc1cccc([N+](=O)[O-])c1 (stereo not given)	9.6*	·	·	·	·
COc1ccc(NCc2ccc([N+](=O)[O-])s2)c(OC)c1	-0.5	-7.7	99.7*	-7.1	9.7
COc1ccc(C2NC(=O)NC(c3ccccc3)=C2c2nc3ccccc3s2)cc1 (stereo not given)	8.7*	-7.3	-40.9	-0.4	28.3*
CCNS(=O)(=O)c1ccc(Br)c(OC)c1	0.7	-11.4	-51.4	-0.9	19.7
Cc1ccc2c(c1)C=CC(C)(C)S2(=O)=O	0.5	9.1	-18.4	·	7.3
Oc1ccc(CN2CCN(Cc3ccccc3)CC2)c2cccnc12	2.7	-16.5	-19.8	·	6.1
COCCN1CSC(=S)N(Cc2ccco2)C1	-0.7	-8.5	59.5*	2.3	6.8
COc1ccc(/C=N/NC(=O)c2csc(-n3nc(C)cc3C(F)(F)F)n2)cc1	-1.0	141.6*	-45.2	-0.5	13.2
CCOc1cc(C)c(S(=O)(=O)Nc2ccc(F)cc2)cc1C	13.4*	-17.7	-20.3	-0.3	6.7

Screens: PubChem, several laboratories
